One data set addresses T1, MAO-B (Rattus norvegicus, UniProt P19643).
T1 sequence (P19643 whole entry): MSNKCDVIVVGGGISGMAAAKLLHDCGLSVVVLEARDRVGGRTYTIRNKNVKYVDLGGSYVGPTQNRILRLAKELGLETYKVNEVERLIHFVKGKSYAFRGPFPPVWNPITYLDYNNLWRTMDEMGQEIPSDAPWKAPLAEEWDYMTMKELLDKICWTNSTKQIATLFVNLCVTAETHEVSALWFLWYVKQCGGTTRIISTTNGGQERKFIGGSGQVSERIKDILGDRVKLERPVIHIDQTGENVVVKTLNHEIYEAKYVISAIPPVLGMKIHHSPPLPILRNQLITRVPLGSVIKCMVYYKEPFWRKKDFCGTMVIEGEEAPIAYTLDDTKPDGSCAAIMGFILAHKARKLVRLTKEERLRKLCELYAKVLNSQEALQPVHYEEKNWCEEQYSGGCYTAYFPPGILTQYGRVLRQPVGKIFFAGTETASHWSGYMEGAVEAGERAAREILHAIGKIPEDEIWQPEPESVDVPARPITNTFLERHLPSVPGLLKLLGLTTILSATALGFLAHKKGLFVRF
The data set can be described thus: Inhibition of MAO-B in rat forebrain using [14C]PEA as substrate at 30 uM incubated for 20 mins prior to substrate addition measured after 10 mins by liquid scintillation counting analysis relative to control. It counts as tissue-based. Conditions: probe [14C]PEA.

The target of the next data set is T2, MAO-A (Rattus norvegicus, UniProt P21396).
T2 sequence (P21396 whole entry): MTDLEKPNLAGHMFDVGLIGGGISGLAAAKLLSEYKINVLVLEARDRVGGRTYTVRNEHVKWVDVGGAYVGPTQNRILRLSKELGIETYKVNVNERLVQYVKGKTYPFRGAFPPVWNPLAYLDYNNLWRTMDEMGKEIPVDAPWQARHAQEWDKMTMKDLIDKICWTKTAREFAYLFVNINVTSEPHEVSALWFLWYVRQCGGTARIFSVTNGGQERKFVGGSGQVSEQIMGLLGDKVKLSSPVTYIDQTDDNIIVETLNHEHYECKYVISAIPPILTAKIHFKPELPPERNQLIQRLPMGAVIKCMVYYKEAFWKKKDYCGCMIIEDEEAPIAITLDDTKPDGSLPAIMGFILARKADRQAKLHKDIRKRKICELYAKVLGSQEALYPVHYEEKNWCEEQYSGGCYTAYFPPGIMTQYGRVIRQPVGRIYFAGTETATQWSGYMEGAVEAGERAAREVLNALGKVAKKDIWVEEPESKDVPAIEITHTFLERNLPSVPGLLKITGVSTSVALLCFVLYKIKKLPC
The data set can be described thus: Inhibition of MAO-A in rat forebrain using [14C]5-HT as substrate at 30 uM incubated for 20 mins prior to substrate addition measured after 5 mins by liquid scintillation counting analysis relative to control. In kind it is tissue-based. Conditions: probe [14C]5-HT.

In another data set the target is Cytochrome P450 3A4 (Homo sapiens, UniProt P08684). The data set can be described thus: Inhibition of human CYP3A4 assessed as terfenadine hydroxylation after 20 mins by LC/MS/MS analysis. It counts as ADME. The essentials: (§1)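 Human liver microsomes (0.2 mg protein/mL) with 1 mM NADPH in 50 mM HEPES pH 7.4, 10 mM MgCl2, 0.1 mM EDTA. After centrifugation, supernatant metabolite measured by LC/MS/MS. Standard curve from authentic metabolite cocktail added to unincubated reaction mix.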

Another data set addresses Cytochrome P450 2D6 (Homo sapiens, UniProt P10635). The data set can be described thus: Inhibition of human CYP2D6 assessed as dextromethorphan O-demethylation after 20 mins by LC/MS/MS analysis. In kind it is ADME. Summed up: as §1
The next data set deals with T3, Cytochrome P450 1A2 (Homo sapiens, UniProt P05177).
T3 sequence (P05177 whole entry): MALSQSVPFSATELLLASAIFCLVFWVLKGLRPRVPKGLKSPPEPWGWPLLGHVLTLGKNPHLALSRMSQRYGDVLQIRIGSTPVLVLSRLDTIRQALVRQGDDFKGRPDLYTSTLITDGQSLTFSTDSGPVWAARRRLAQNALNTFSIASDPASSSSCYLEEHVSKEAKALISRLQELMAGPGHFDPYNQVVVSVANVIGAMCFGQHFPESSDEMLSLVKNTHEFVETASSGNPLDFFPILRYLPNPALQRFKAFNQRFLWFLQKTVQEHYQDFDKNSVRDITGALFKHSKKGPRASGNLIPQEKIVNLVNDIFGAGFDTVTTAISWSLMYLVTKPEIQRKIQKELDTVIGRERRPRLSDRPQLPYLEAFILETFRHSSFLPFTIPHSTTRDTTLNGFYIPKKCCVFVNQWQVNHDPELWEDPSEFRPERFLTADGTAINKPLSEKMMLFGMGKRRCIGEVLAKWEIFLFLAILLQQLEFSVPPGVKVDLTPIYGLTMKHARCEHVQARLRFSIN
As to the kind of experiment: Inhibition of human CYP1A2 assessed as ethoxyresorufin O-deethylation after 20 mins by fluorescence plate reader analysis. It counts as ADME. Summed up:
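Human liver microsomes (0.2 mg protein/mL) with 1 mM NADPH in 50 mM HEPES pH 7.4, 10 mM MgCl2, 0.1 mM EDTA. After centrifugation, supernatant read on a fluorescence plate reader. Standard curve from authentic metabolite added to unincubated reaction mix.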

The target of another data set is Cytochrome P450 2C9 (Homo sapiens, UniProt P11712). The data set can be described thus: Inhibition of human CYP2C9 assessed as tolbutamide hydroxylation after 20 mins by LC/MS/MS analysis. In kind it is ADME. Summed up:
as §1

The subject of data set [1] is Staphylococcus aureus. As to the kind of experiment: Antibacterial activity against methicillin-resistant Staphylococcus aureus SR3637 infected in JCL/ICR mouse systemic infection model assessed as mortality administered as po measured over 7 days. In kind it is functional. Conditions: 168 h. Summed up:
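Five-week-old male JCL/ICR mice (20–25 g), five per group. Infected intraperitoneally with 0.5 or 1.0 mL bacterial suspension (about 100× LD50). Oral dosing 1 h post-infection. Mortality followed 7 days; ED50 with 95% confidence limits by logit method.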

The test system of data set [2] is Moraxella catarrhalis. The data set can be described thus: Ratio of linezolid MIC to compound MIC for Moraxella catarrhalis SR26840 clinical isolate. In kind it is functional.
The next data set has as its system Haemophilus influenzae. The data set can be described thus: Ratio of linezolid MIC to compound MIC for Haemophilus influenzae SR27914 clinical isolate. In kind it is functional.
The subject of data set [3] is Staphylococcus aureus. As to the kind of experiment: Ratio of linezolid MIC to compound MIC for Staphylococcus aureus Smith. It counts as functional.
Data set [4] concerns Staphylococcus aureus. As to the kind of experiment: Ratio of linezolid MIC to compound MIC for Staphylococcus aureus SR20549 clinical isolate. In kind it is functional.
Another data set relates to Streptococcus pneumoniae. As to the kind of experiment: Antibacterial activity against Streptococcus pneumoniae SR26207 clinical isolate assessed as growth inhibition by CLSI broth microdilution method. In kind it is functional. Summed up:
(§2)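 MIC by CLSI broth microdilution in cation-adjusted Mueller-Hinton broth; S. pneumoniae medium supplemented with 5% lysed horse blood.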

Data set [5] deals with Moraxella catarrhalis. As to the kind of experiment: Antibacterial activity against Moraxella catarrhalis SR26840 clinical isolate assessed as growth inhibition by CLSI broth microdilution method. In kind it is functional. Summed up:
as §2
A general note: Dilution methods test growth across graded concentrations, often in twofold steps.

For another data set, the system named is Enterococcus faecium. As to the kind of experiment: Antibacterial activity against Enterococcus faecium SR7940 clinical isolate assessed as growth inhibition by CLSI broth microdilution method. It counts as functional. The essentials: as §2
Another data set deals with Enterococcus faecalis. The data set can be described thus: Antibacterial activity against Enterococcus faecalis SR1004 clinical isolate assessed as growth inhibition by CLSI broth microdilution method. It counts as functional. Summed up:
as §2

Data set [6] deals with Staphylococcus aureus. The data set can be described thus: Antibacterial activity against Staphylococcus aureus Smith assessed as growth inhibition by CLSI broth microdilution method. It counts as functional. The essentials:
as §2

As usually defined, the inhibition is how much of the control response was suppressed. Higher therefore signals a response far below the control. One may read the IC50 as the concentration that gives 50% inhibition. A word on the ED50: it is the dose at which the effect has come halfway, by size or by number of responders. Broadly, the MIC is the smallest concentration in the dilution series that meets the test's criterion for growth inhibition.

The structures appear in SMILES notation. ≈ marks a conversion by molar mass, not a printed value.

Sequence of Cytochrome P450 3A4 (P08684 whole entry): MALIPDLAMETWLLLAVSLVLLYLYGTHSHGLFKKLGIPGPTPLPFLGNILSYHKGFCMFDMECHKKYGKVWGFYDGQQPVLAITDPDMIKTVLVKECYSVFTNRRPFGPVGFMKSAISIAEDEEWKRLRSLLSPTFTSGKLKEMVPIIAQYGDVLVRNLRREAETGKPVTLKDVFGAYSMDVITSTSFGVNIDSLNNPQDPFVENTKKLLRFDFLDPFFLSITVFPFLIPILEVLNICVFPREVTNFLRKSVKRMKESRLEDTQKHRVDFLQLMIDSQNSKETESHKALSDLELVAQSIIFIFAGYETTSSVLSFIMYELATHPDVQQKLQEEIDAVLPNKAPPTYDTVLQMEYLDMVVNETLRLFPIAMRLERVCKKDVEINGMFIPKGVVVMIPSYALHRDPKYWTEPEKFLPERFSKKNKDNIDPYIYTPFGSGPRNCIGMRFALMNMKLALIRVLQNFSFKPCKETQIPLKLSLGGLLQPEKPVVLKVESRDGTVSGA
Sequence of Cytochrome P450 2D6 (P10635 whole entry): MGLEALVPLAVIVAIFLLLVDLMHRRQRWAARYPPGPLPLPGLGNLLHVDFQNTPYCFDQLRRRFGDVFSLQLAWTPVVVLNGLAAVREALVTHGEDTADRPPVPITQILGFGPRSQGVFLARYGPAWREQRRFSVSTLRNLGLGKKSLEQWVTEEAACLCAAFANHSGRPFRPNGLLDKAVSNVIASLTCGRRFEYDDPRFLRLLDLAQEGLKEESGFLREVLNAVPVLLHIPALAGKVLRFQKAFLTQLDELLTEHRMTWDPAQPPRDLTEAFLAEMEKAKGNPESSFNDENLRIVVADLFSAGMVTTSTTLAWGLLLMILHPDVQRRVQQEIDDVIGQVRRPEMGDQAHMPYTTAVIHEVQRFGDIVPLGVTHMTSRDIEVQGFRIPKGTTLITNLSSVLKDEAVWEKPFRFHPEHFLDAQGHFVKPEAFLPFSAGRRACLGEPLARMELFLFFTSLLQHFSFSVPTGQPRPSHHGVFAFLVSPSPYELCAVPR
Sequence of Cytochrome P450 2C9 (P11712 whole entry): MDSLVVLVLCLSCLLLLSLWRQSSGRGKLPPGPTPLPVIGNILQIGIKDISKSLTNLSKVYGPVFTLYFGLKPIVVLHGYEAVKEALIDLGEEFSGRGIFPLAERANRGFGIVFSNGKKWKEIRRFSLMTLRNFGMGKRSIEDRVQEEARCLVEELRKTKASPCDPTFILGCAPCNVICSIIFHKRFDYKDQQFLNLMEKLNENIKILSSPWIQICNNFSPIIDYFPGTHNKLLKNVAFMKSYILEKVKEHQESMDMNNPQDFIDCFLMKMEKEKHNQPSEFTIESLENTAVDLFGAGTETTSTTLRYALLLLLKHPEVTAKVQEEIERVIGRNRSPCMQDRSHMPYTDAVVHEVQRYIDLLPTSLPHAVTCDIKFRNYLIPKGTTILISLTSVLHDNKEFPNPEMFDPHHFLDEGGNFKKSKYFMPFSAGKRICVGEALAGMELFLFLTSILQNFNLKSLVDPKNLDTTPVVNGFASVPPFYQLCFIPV

With `COC(=S)NC[C@H]1CN(c2ccc(N3CCNN(C(=O)CO)CC3)c(F)c2)C(=O)O1`, the inhibition at 10 min, 30 µM against MAO-B was 10.1%. This compound also registered an inhibition at 5 min, 30 µM at MAO-A of 48.2%. For the same compound, the IC50 on Cytochrome P450 3A4, at Cytochrome P450 2D6, on Cytochrome P450 1A2 and on Cytochrome P450 2C9 was above 20 µM throughout. In the data set on Staphylococcus aureus [1], the ED50 amounted to 1.05 mg/kg. The Ratio in the data set on Moraxella catarrhalis [2], with Haemophilus influenzae, in the data set on Staphylococcus aureus [3] and in the data set on Staphylococcus aureus [4] was 4 in each case. For the same compound, the MIC with Streptococcus pneumoniae was found to be 0.125 µg/mL (≈ 0.283 µM); in the data set on Moraxella catarrhalis [5] it was 2 µg/mL (≈ 4.53 µM); in the data set with Enterococcus faecium it was 0.25 µg/mL (≈ 0.566 µM); with Enterococcus faecalis, 0.5 µg/mL (≈ 1.13 µM); with Staphylococcus aureus [6] it was 0.25 µg/mL (≈ 0.566 µM).

`COC(=S)NC[C@H]1CN(c2cc(F)c(N3CCNN(C(=O)CO)CC3)c(F)c2)C(=O)O1` had an inhibition at 10 min, 30 µM against MAO-B of 10.6%. This compound had an inhibition at 5 min, 30 µM on MAO-A of 12.4%. The IC50 on Cytochrome P450 3A4, at Cytochrome P450 2D6, on Cytochrome P450 1A2 and on Cytochrome P450 2C9 was above 20 µM each time. For the same compound, in the data set with Staphylococcus aureus [1], the ED50 was 2.07 mg/kg. The Ratio in the data set on Moraxella catarrhalis [2], in the data set with Haemophilus influenzae, with Staphylococcus aureus [3] and with Staphylococcus aureus [4] was 4 in each case. Further, the MIC with Streptococcus pneumoniae is at most 0.063 µg/mL; with Moraxella catarrhalis [5], 1 µg/mL (≈ 2.18 µM); in the data set on Enterococcus faecium it was 0.25 µg/mL (≈ 0.544 µM); with Enterococcus faecalis, 0.25 µg/mL (≈ 0.544 µM); in the data set with Staphylococcus aureus [6] it was 0.25 µg/mL (≈ 0.544 µM).

The values are drawn from ChEMBL document CHEMBL2375276, “Antibacterial oxazolidinone analogues having a N-hydroxyacetyl-substituted seven-membered [1,2,5]triazepane or [1,2,5]oxadiazepane C-ring unit” (Eur J Med Chem, 2013).
